The record followed here is ChEMBL document CHEMBL4145451, “1,3,5-triazaspiro[5.5]undeca-2,4-dienes as selective Mycobacterium tuberculosis dihydrofolate reductase inhibitors with potent whole cell activity” (Eur J Med Chem, 2018).

In brackets after ≈: the same amount, converted by molar mass. A value given as a limit tells only on which side of the number the result lay.

Data set [1] concerns Mycobacterium tuberculosis. In words: Antimycobacterial activity against Mycobacterium tuberculosis H37Rv infected in human THP1 cells after 5 days by Steady-Glo luminescence assay. Type of data set: functional. Particulars: 120 h.
Data set [2] has as its target T1, Dihydrofolate reductase (Mycobacterium tuberculosis, UniProt P9WNX1).
T1 sequence (P9WNX1 whole entry): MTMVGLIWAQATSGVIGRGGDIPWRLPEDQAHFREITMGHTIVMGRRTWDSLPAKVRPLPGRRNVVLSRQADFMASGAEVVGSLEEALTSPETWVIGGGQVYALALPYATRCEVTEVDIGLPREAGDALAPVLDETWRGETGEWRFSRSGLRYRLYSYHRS
As to the kind of experiment: Inhibition of Mycobacterium tuberculosis H37Rv DHFR expressed in Escherichia coli assessed as reduction in consumption of NADPH using DHF as substrate by fluorescence method.

For data set [3], the target named is T2, Dihydrofolate reductase (Homo sapiens, UniProt P00374).
T2 sequence (P00374 whole entry): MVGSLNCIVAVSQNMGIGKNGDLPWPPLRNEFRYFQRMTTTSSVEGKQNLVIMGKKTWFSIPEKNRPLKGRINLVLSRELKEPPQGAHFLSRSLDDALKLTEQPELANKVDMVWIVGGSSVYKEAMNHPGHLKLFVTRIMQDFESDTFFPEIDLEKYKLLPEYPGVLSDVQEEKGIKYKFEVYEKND
As to the kind of experiment: Inhibition of human DHFR assessed as reduction in consumption of NADPH using DHF as substrate by fluorescence method.

The test system of data set [4] is Mycobacterium tuberculosis. In words: Antimycobacterial activity against Mycobacterium tuberculosis H37Rv after 10 days by broth dilution method. It is filed as functional. Particulars: 240 h. In outline:
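Broth microdilution. Mid-log cultures (OD600 0.4–0.6) were diluted and added to 2-fold serial compound dilutions in DMSO, giving a final 5 × 10^5 CFU/mL in 7H9-albumin-dextrose-catalase-glycerol-Tween 80. Plates were sealed and incubated at 37 °C for 10 days with shaking at 80 rpm. OD600 was read; MIC50 and MIC90 are the lowest concentrations giving 50% and 90% growth inhibition. Rifampicin and DMSO served as controls. Means of 3 independent experiments.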

A short description of data set [5]: Cytotoxicity against human HepG2 cells assessed as reduction in cell viability by MTS assay. Type of data set: cell-based. In outline:
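HepG2 cells were grown in DMEM with 10% heat-inactivated FBS at 37 °C and 5% CO2, then exposed to 2-fold serially diluted compound. Viability was read by MTS absorbance at 490 nm. CC50 is the concentration giving a 50% viability drop, taken from the absorbance-versus-concentration plot. Triton X-100 was the positive control. Means of 3 independent experiments.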
(In general: Tetrazolium assays rely on reduction of a dye to a coloured formazan, in cell work by metabolically active cells.)

The nature of data set [6]: Hemolytic activity in human RBC after 24 hrs. It is filed as ADME, cell-based, Erythrocyte. Particulars: red blood cells (erythrocytes), read-out: LC50. The method in brief:
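Red blood cells were PBS-washed and resuspended at 10^6/mL, then incubated 24 h with compound. After centrifugation at 1000 g for 10 min, supernatant absorbance was read at 540 nm. PBS served as the negative control and 0.1% Triton X-100 as the positive control. Reported as LC50.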

Data set [7] is described as follows: Selectivity index, ratio of CC50 for cytotoxicity against human HepG2 cells to MIC90 for antimycobacterial activity against Mycobacterium tuberculosis H37Rv. Particulars: HepG2 cells versus Mycobacterium tuberculosis H37Rv, read-out: Selectivity Index. It is filed as toxicity, cell-based. In outline:
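H37Rv grown to mid-log (OD600 0.4–0.6), 5 × 10^5 CFU/mL, in supplemented 7H9 with 2-fold compound dilutions (DMSO), 10 days at 37 °C shaken. MIC90 is the lowest concentration giving 90% inhibition by OD600. HepG2 cells in DMEM/10% FBS are exposed to 2-fold dilutions, and CC50 (50% viability loss) is read by MTS absorbance at 490 nm. SI = CC50/MIC90. Means of 3 independent experiments.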

The target of data set [8] is T1, Dihydrofolate reductase. In words: Inhibition of Mycobacterium tuberculosis His-tagged DHFR assessed as reduction in consumption of NADPH using DHF as substrate measured every 30 secs over 6 mins by spectrophotometric method.
For data set [9], the target named is T2, Dihydrofolate reductase. In words: Inhibition of recombinant human DHFR assessed as reduction in consumption of NADPH using DHF as substrate measured every 30 secs over 6 mins by spectrophotometric method.
Data set [10] is described as follows: Selectivity index, ratio of IC50 for inhibition of recombinant human DHFR to IC50 for inhibition of Mycobacterium tuberculosis His-tagged DHFR. In outline: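 Spectrophotometric DHFR assay at room temperature in 0.15 M potassium phosphate, pH 7, with 50 µM DHF, 60 µM NADPH and 1.5 × 10^-3 units recombinant human DHFR or 0.3 ng/mL recombinant Mtb DHFR, plus serial inhibitor concentrations in DMSO. NADPH use is followed at 340 nm every 30 s for 6 min. Slope versus uninhibited gives % inhibition, and IC50 comes from log-dose curves. SI = human IC50 / Mtb IC50.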

A short description of data set [11]: Aqueous solubility of compound in pH 7.4 solution after 90 mins by UV method. It is filed as physicochemical. Particulars: aqueous solution pH 7.4, pH 7.4. The method in brief:
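Compound was diluted from a 10 mM DMSO stock to final 3.13–100 µM in 45 mM ethanolamine/potassium dihydrogen phosphate/potassium acetate buffer, pH 7.4. After 90 min at room temperature the solution was filtered and diluted with acetonitrile and buffer. Absorbance was read at 330 nm.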

Data set [12] can be described thus: Half life in male rat liver microsomes at 3 uM preincubated for 5 mins followed by NADPH addition measured up to 45 mins by LC-MS/MS analysis. It is filed as ADME, microsome. In outline:
(§1)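 Compound (final 3 µM) was incubated with male or female rat liver microsomes (0.3 mg protein/mL) in 0.1 M phosphate pH 7.4. After a 5 min pre-incubation at 37 °C, NADPH (final 1 mM) was added to start the reaction. Samples were taken at 0, 5, 10, 15, 30 and 45 min and the remaining compound was quantified by LC-MS.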
Background: Liver microsomes are a subcellular fraction often used to study metabolism.

A short description of data set [13]: Half life in female rat liver microsomes at 3 uM preincubated for 5 mins followed by NADPH addition measured up to 45 mins by LC-MS/MS analysis. Type of data set: ADME, microsome. The method in brief: as §1
A short description of data set [14]: Intrinsic clearance in male rat liver microsomes at 3 uM preincubated for 5 mins followed by NADPH addition measured up to 45 mins by LC-MS/MS analysis. It is filed as ADME, microsome. Particulars: read-out: CLH. The method in brief: as §1
Data set [15] in a line: Intrinsic clearance in female rat liver microsomes at 3 uM preincubated for 5 mins followed by NADPH addition measured up to 45 mins by LC-MS/MS analysis. It is filed as ADME, microsome. Particulars: read-out: CLH. The method in brief: as §1
Data set [16] deals with T2, Dihydrofolate reductase. In words: Inhibition of human DHFR.
The test system of a further data set is A549. As to the kind of experiment: Cytotoxicity against human A549 cells. It is filed as cell-based.
The test system of data set [17] is Mycobacterium tuberculosis. As to the kind of experiment: Antimycobacterial activity against GFP-fused Mycobacterium tuberculosis H37Rv after 7 days BacTiter-Glo assay. It is filed as functional. Particulars: 168 h.
Data set [18] concerns the target T1, Dihydrofolate reductase. In words: Inhibition of Mycobacterium tuberculosis H37Rv DHFR expressed in Escherichia coli BL21(DE3) assessed as reduction in consumption of NADPH using DHF as substrate preincubated for 1 min followed by DHF addition and measured for 2 mins by spectrophotometric method.
The subject of data set [19] is Mycobacterium tuberculosis. In words: Antimycobacterial activity against Mycobacterium tuberculosis H37Rv by resazurin dye based two-fold dilution assay. It is filed as functional. A general note: Alamar Blue is a resazurin reagent that responds to reducing activity.
Data set [20] has as its target T1, Dihydrofolate reductase. In words: Inhibition of Mycobacterium tuberculosis H37Rv DHFR assessed as reduction in consumption of NADPH using DHF as substrate incubated for 3 mins measured for 2 mins by spectrophotometric method.
A short description of data set [21]: Cytotoxicity against African green monkey Vero cells by MTT assay. Particulars: chlorocebus sabaeus. Type of data set: cell-based.
Data set [22] concerns the target T2, Dihydrofolate reductase. As to the kind of experiment: Inhibition of human DHFR assessed as reduction in consumption of NADPH using DHF as substrate incubated for 3 mins measured for 2 mins by spectrophotometric method.

The MIC90 is an inhibitory concentration at the 90% level, which refers to growth in some studies and to a panel of isolates in others. Usually IC50 stands for the midpoint of a concentration-inhibition curve. For the compound `N#Cc1ccc(Cn2ccc3c4c(N)nc(N)nc4ccc32)cc1`, the MIC90 in data set [1] is 0.5 µM (≈ 0.157 µg/mL). Also, the IC50 on Dihydrofolate reductase [2] is 0.0101 µM; at Dihydrofolate reductase [3] it was 0.0068 µM.

As a reminder, the MIC50 is an inhibitory concentration at the 50% level, which refers to growth in some studies and to a panel of isolates in others. Usually CC50 stands for the concentration giving 50% cytotoxicity. As usually defined, the solubility is how much of the substance goes into solution per volume. The term half-life denotes how long it takes for the measured level to halve. Take `Cl.NC1=NC2(CCCCC2)N(c2ccc(OCc3cn(CCCOc4ccc5ccc(=O)oc5c4)nn3)cc2)C(N)=N1`: in [4], the MIC50 worked out at 0.01 µM. The same compound displayed an MIC90 in data set [4] of 0.025 µM. Also, the half-maximal cytotoxic concentration (CC50) in data set [5] is > 100 µM. Further, the HC50 at 24 h in data set [6] was > 100 µM. Further, the selectivity ratio in [7] was > 4000. For the same compound, the IC50 at Dihydrofolate reductase [8] came to 1.34 µM; on Dihydrofolate reductase [9], 12 µM. Also, in data set [10], the Ratio IC50 was found to be 8.95. Moreover, the solubility at 1.5 h in data set [11] was > 100 µM. The half-life at 3 µM in [12] stood at 1.39 h; in data set [13] it was 4.51 h. Further, the microsomal CLint at 3 µM in data set [14] is 27.8 µL/min/mg; in data set [15] it was 8.6 µL/min/mg.

For the compound `Cc1c(Cc2ccccc2Br)cnc2nc(N)nc(N)c12`, the MIC90 in data set [1] was found to be 1.3 µM (≈ 0.447 µg/mL). For the same compound, the 50% inhibitory concentration (IC50) at Dihydrofolate reductase [2] is 0.0082 µM; on Dihydrofolate reductase [3], 0.0076 µM.

Regarding `NC1=NC2(CCCCC2)N(Cc2ccc(Cl)cc2)C(N)=N1`, the 50% inhibitory concentration (IC50) against Dihydrofolate reductase [16] and in the data set with A549 was > 100 µM each time.

`CCOC(=O)CC[C@H](NC(=O)c1ccc(N(C)Cc2cnc3nc(N)nc(N)c3n2)cc1)C(=O)OCC`: in data set [17], the MIC90 was determined as 0.6 µM (≈ 0.306 µg/mL). For the same compound, at Dihydrofolate reductase [18], the IC50 worked out at 0.03 µM.

One may read the MIC as the smallest concentration in the dilution series that meets the test's criterion for growth inhibition. `Nc1nc(N)nc(-c2ccc(OCc3ccc(Cl)cc3)cc2)n1`: 1.76 µM (≈ 0.577 µg/mL) was the least that counted as inhibitory in [19] (MIC). Moreover, the IC50 at Dihydrofolate reductase [20] is 5.17 µM; at Dihydrofolate reductase [22] it was 83.3 µM. The CC50 in data set [21] was 333 µM.

The compound `Nc1nc(N)nc(-c2ccc(OCc3cccc(Cl)c3)cc2)n1` yielded a minimum inhibitory concentration (MIC) in [19] of 1.57 µM (≈ 0.515 µg/mL). The results for the IC50 on Dihydrofolate reductase [20] and at Dihydrofolate reductase [22] were 5.62 µM and 72.5 µM, respectively. Besides, the midpoint of cytotoxicity in data set [21], the CC50, lay at 387 µM.

Consider `Cl.NC1=NC2(CCCCC2)N(Cc2cn(CCCCCOc3ccc4oc(=O)ccc4c3)nn2)C(N)=N1`, for which the IC50 at Dihydrofolate reductase [8] was > 100 µM.

Regarding `Cl.NC1=NC2(CCCCC2)N(c2ccc(OCc3cn(CCCCOc4ccc5ccc(=O)oc5c4)nn3)cc2)C(N)=N1`, the MIC50 in data set [4] worked out at 0.01 µM. In addition, the MIC90 in data set [4] is 0.025 µM. Besides, in [5], the CC50 was > 100 µM. In [6], the HC50 at 24 h is > 100 µM. Also, the selectivity ratio in data set [7] is > 4000. Further, the figures for the IC50 on Dihydrofolate reductase [8] and at Dihydrofolate reductase [9] were 0.82 µM and 15.3 µM, respectively. Besides, the Ratio IC50 in data set [10] was 18.7. The compound also returned a solubility at 1.5 h in data set [11] of 95.8 µM. The half-life at 3 µM in [12] was determined as 0.983 h; in data set [13], 1.89 h. For the same compound, the microsomal CLint at 3 µM in data set [14] came out at 39.2 µL/min/mg; in data set [15] it was 20.4 µL/min/mg.

For the compound `COC(=O)CC[C@H](NC(=O)c1ccc(N(C)Cc2cnc3nc(N)nc(N)c3n2)cc1)C(=O)OC`, the MIC90 in [17] lay within 0.2 to 0.4 µM (≈ 0.0965 to 0.193 µg/mL). The IC50 on Dihydrofolate reductase [18] stood at 0.05 µM.

Consider `Cl.NC1=NC2(CCCCC2)N(c2ccc(OCc3cn(CCCc4ccccc4)nn3)cc2)C(N)=N1`, for which the figures for the IC50 on Dihydrofolate reductase [8] and at Dihydrofolate reductase [9] were 5.82 µM and 3.67 µM, respectively. Besides, the Ratio IC50 in [10] was found to be 0.63.

`COc1ccc(-c2nc3c(N)nc(N)nc3nc2C(C)C)cc1` showed an MIC90 in [1] of 2.9 µM (≈ 0.9 µg/mL). The results for the IC50 at Dihydrofolate reductase [2] and at Dihydrofolate reductase [3] were 0.0545 µM and 0.382 µM, respectively.
